In ChEMBL document CHEMBL1240492, “3D-QSAR studies of latrunculin-based actin polymerization inhibitors using CoMFA and CoMSIA approaches” (Eur J Med Chem, 2010):

Test system: MCF7
Experiment: Antiproliferative activity against human MCF7 cells after 72 hrs by MTT assay
Assay type: functional, cell-based
Details: MCF7, 72 h
Procedure, shortened: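 MCF7 breast cancer cells in exponential growth seeded at 8 × 10^3 cells/well and left 24 h to attach. Medium was then switched to serum-free RPMI containing compound at […]. Cells were cultured 72 h at 37 °C in 5% CO2, then given MTT for 4 h and solubilized. A570 was converted to cell number using a hemocytometer-based standard curve. IC50 was obtained by nonlinear regression of log concentration versus cells/well.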

| SMILES | IC50 |
| --- | --- |
| COc1ccc(CC(=O)N2C(=O)SC[C@H]2[C@@]2(OC)C[C@H]3C[C@@H](CC[C@H](C)/C=C\C=C\CC/C(C)=C\C(=O)O3)O2)cc1 | 15.4 µM |
| C/C1=C/C(=O)O[C@@H]2C[C@@H](CC[C@H](C)/C=C\C=C\CC1)O[C@@](OCCc1ccccc1)([C@@H]1CSC(=O)N1)C2 | 10 µM |
| C/C1=C/C(=O)O[C@@H]2C[C@@H](CC[C@H](C)/C=C\C=C\CC1)O[C@@](OC(=O)c1ccccc1)([C@@H]1CSC(=O)N1)C2 | 1.92 µM |
| CO[C@]1([C@@H]2CSC(=O)N2C)C[C@H]2C[C@@H](CC[C@H](C)/C=C\C=C\CC/C(C)=C\C(=O)O2)O1 | 13.1 µM |
| CCN1C(=O)SC[C@H]1[C@@]1(OC)C[C@H]2C[C@@H](CC[C@H](C)/C=C\C=C\CC/C(C)=C\C(=O)O2)O1 | 20.7 µM |
| CO[C@]1([C@@H]2CSC(=O)N2C2CCCC2)C[C@H]2C[C@@H](CC[C@H](C)/C=C\C=C\CC/C(C)=C\C(=O)O2)O1 | 5.2 µM |
| CO[C@]1([C@@H]2CSC(=O)N2CCCO)C[C@H]2C[C@@H](CC[C@H](C)/C=C\C=C\CC/C(C)=C\C(=O)O2)O1 | 19.2 µM |
| CO[C@]1([C@@H]2CSC(=O)N2Cc2ccccc2)C[C@H]2C[C@@H](CC[C@H](C)/C=C\C=C\CC/C(C)=C\C(=O)O2)O1 | 1.28 µM |
| CO[C@]1([C@@H]2CSC(=O)N2C(=O)c2ccccc2)C[C@H]2C[C@@H](CC[C@H](C)/C=C\C=C\CC/C(C)=C\C(=O)O2)O1 | 1.82 µM |
| CCN1C(=O)SC[C@H]1[C@@]1(O)C[C@H]2C[C@@H](CC[C@H](C)/C=C\C=C\CC/C(C)=C\C(=O)O2)O1 | 1.05 µM |
| C/C1=C/C(=O)O[C@@H]2C[C@@H](CC[C@H](C)/C=C\C=C\CC1)O[C@@](O)([C@@H]1CSC(=O)N1Cc1ccccc1)C2 | 1.59 µM |
| C/C1=C/C(=O)O[C@@H]2C[C@@H](CC[C@H](C)/C=C\C=C\CC1)O[C@@](O)([C@@H]1CSC(=O)N1CO)C2 | 8.34 µM |
| CO[C@]1([C@@H]2CSC(=O)N2)C[C@H]2C[C@@H](CC[C@H](C)/C=C\C=C\CC/C(C)=C\C(=O)O2)O1 | 10.2 µM |
| C/C1=C/C(=O)O[C@@H]2C[C@@H](CC[C@H](C)/C=C\C=C\CC1)O[C@@](OC(=O)NCCCl)([C@@H]1CSC(=O)N1)C2 | 17.3 µM |
| C/C1=C/C(=O)O[C@@H]2C[C@@H](CC[C@H](C)/C=C\C=C\CC1)O[C@@](OC(=O)NCCCCl)([C@@H]1CSC(=O)N1)C2 | 25.7 µM |
| C/C1=C/C(=O)O[C@@H]2C[C@@H](CC[C@H](C)/C=C\C=C\CC1)O[C@@](OC(=O)NCCBr)([C@@H]1CSC(=O)N1)C2 | 19.4 µM |
| C/C1=C/C(=O)O[C@@H]2C[C@@H](CC[C@H](C)/C=C\C=C\CC1)O[C@@](OC(=O)NCc1ccccc1)([C@@H]1CSC(=O)N1)C2 | 3.5 µM |
| C/C1=C/C(=O)O[C@@H]2C[C@@H](CC[C@H](C)/C=C\C=C\CC1)O[C@@](OC(=O)Nc1ccccc1)([C@@H]1CSC(=O)N1)C2 | 7.69 µM |
| CO[C@]1([C@@H]2CSC(=O)N2)C[C@H]2C[C@@H](CC[C@H](C)/C=C\CC/C(C)=C\C(=O)O2)O1 [15-METHOXYLATRUNCULIN B] | 19.3 µM |
| CCCCO[C@]1([C@@H]2CSC(=O)N2)C[C@H]2C[C@@H](CC[C@H](C)/C=C\CC/C(C)=C\C(=O)O2)O1 [15-O-BUTYLLATRUNCULIN B] | 50.1 µM |
| CCCCCCCCO[C@]1([C@@H]2CSC(=O)N2)C[C@H]2C[C@@H](CC[C@H](C)/C=C\CC/C(C)=C\C(=O)O2)O1 [15-O-OCTYLLATRUNCULIN B] | 50.1 µM |
| C/C1=C/C(=O)O[C@@H]2C[C@@H](CC[C@H](C)/C=C\C=C\CC1)O[C@@](O)([C@@H]1CSC(=O)N1)C2 [LATRUNCULIN A] | 2.08 µM |
| C/C1=C/C(=O)O[C@@H]2C[C@@H](CC[C@H](C)/C=C\CC1)O[C@@](O)([C@@H]1CSC(=O)N1)C2 [LATRUNCULIN B] | 1.91 µM |
| CC(=O)N1C(=O)SC[C@H]1[C@@]1(O)C[C@H]2C[C@@H](CC[C@H](C)/C=C\CC/C(C)=C\C(=O)O2)O1 [N-ACETYLLATRUNCULIN B] | 4.3 µM |
| C/C1=C/C(=O)O[C@@H]2C[C@@H](CC[C@H](C)/C=C\CC1)O[C@@](O)([C@@H]1CSC(=O)N1CO)C2 [N-HYDROXYMETHYLLATRUNCULIN B] | 2.35 µM |
